# ChEMBL document CHEMBL1142449 (Bioorg Med Chem, 2008)
# Columns and labels:
# Assay type in all cases: cell-based
# [1] = target: T1, Neurotensin receptor type 1 (Homo sapiens, UniProt P30989); test: Displacement of [3H]SR48692 from wild type human NTR1 expressed in HEK293 cells
# In short: (§1)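 Membranes from HEK-293 cells transiently transfected (CaHPO4 method) with wild-type or EL1-mutant hNTR1 cDNA and harvested 48 h post-transfection. Homologous competition binding with 0.8 nM [3H]SR 48692 (81 Ci/mmol), adapted to 96-well format. Curves normalized per receptor, 4–6 experiments in triplicate. Kd and Bmax given with 95% confidence intervals.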
# [2] = test system: Neurotensin receptor type 1 (Homo sapiens), P30989 [F127A]; test: (§2) Displacement of [3H]SR48692 from human NTR1 extracellular loop 1 F127A mutant expressed in HEK293 cells; in short: as §1
# [3] = target: Neurotensin receptor type 1 (Homo sapiens, UniProt P30989, F127A); test: as §2; in short: as §1
# [4] = test system: Neurotensin receptor type 1 (Homo sapiens), P30989 [H131A]; test: (§3) Displacement of [3H]SR48692 from human NTR1 extracellular loop 1 H131A mutant expressed in HEK293 cells; in short: as §1
# [5] = target: Neurotensin receptor type 1 (Homo sapiens, UniProt P30989, H131A); test: as §3; in short: as §1
# [6] = test system: Neurotensin receptor type 1 (Homo sapiens), P30989 [P133A]; test: (§4) Displacement of [3H]SR48692 from human NTR1 extracellular loop 1 P133A mutant expressed in HEK293 cells; in short: as §1
# [7] = target: Neurotensin receptor type 1 (Homo sapiens, UniProt P30989, P133A); test: as §4; in short: as §1
# [8] = test system: Neurotensin receptor type 1 (Homo sapiens), P30989 [W134A]; test: (§5) Displacement of [3H]SR48692 from human NTR1 extracellular loop 1 W134A mutant expressed in HEK293 cells; in short: as §1
# [9] = target: Neurotensin receptor type 1 (Homo sapiens, UniProt P30989, W134A); test: as §5; in short: as §1
# [10] = test system: Neurotensin receptor type 1 (Homo sapiens), P30989 [F136A]; test: (§6) Displacement of [3H]SR48692 from human NTR1 extracellular loop 1 F136A mutant expressed in HEK293 cells; in short: as §1
# [11] = target: Neurotensin receptor type 1 (Homo sapiens, UniProt P30989, F136A); test: as §6; in short: as §1
# [12] = test system: Neurotensin receptor type 1 (Homo sapiens), P30989 [W129A]; test: (§7) Displacement of [3H]SR48692 from human NTR1 extracellular loop 1 W129A mutant expressed in HEK293 cells; in short: as §1
# [13] = target: Neurotensin receptor type 1 (Homo sapiens, UniProt P30989, W129A); test: as §7; in short: as §1
# [14] = target: T1, Neurotensin receptor type 1; test: Displacement of [3H]NT(8-13) from wild type human NTR1 expressed in HEK293 cells
# T1 sequence (P30989 whole entry): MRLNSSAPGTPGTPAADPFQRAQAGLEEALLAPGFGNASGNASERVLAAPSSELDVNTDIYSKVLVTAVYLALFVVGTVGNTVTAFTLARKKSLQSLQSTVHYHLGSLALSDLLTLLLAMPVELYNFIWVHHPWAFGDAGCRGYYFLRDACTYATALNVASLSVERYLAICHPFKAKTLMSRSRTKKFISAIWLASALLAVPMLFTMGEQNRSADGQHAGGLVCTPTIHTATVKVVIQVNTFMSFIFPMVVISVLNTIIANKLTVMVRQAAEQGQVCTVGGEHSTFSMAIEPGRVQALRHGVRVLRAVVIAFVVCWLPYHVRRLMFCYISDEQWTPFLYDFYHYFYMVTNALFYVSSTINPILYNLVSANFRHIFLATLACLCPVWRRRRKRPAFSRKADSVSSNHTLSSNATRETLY
# Neurotensin receptor type 1 (Homo sapiens), P30989 [F127A], sequence (P30989 whole entry F127A): as the sequence (P30989 whole entry) above, with F127A counted along it
# Neurotensin receptor type 1 (Homo sapiens, UniProt P30989, F127A), sequence (P30989 whole entry F127A): as the sequence (P30989 whole entry) above, with F127A counted along it
# Neurotensin receptor type 1 (Homo sapiens, UniProt P30989, W134A), sequence (P30989 whole entry W134A): as the sequence (P30989 whole entry) above, with W134A counted along it
# Neurotensin receptor type 1 (Homo sapiens), P30989 [W134A], sequence (P30989 whole entry W134A): as the sequence (P30989 whole entry) above, with W134A counted along it
# Neurotensin receptor type 1 (Homo sapiens), P30989 [P133A], sequence (P30989 whole entry P133A): as the sequence (P30989 whole entry) above, with P133A counted along it
# Neurotensin receptor type 1 (Homo sapiens, UniProt P30989, P133A), sequence (P30989 whole entry P133A): as the sequence (P30989 whole entry) above, with P133A counted along it
# Neurotensin receptor type 1 (Homo sapiens), P30989 [F136A], sequence (P30989 whole entry F136A): as the sequence (P30989 whole entry) above, with F136A counted along it
# Neurotensin receptor type 1 (Homo sapiens, UniProt P30989, F136A), sequence (P30989 whole entry F136A): as the sequence (P30989 whole entry) above, with F136A counted along it
# Neurotensin receptor type 1 (Homo sapiens), P30989 [W129A], sequence (P30989 whole entry W129A): as the sequence (P30989 whole entry) above, with W129A counted along it
# Neurotensin receptor type 1 (Homo sapiens, UniProt P30989, W129A), sequence (P30989 whole entry W129A): as the sequence (P30989 whole entry) above, with W129A counted along it
# Neurotensin receptor type 1 (Homo sapiens, UniProt P30989, H131A), sequence (P30989 whole entry H131A): as the sequence (P30989 whole entry) above, with H131A counted along it
# Neurotensin receptor type 1 (Homo sapiens), P30989 [H131A], sequence (P30989 whole entry H131A): as the sequence (P30989 whole entry) above, with H131A counted along it
Bmax [1] [pmol/mg],Kd [1] [nM],Bmax [2] [pmol/mg],Kd [3] [nM],Bmax [4] [pmol/mg],Kd [5] [nM],Bmax [6] [pmol/mg],Kd [7] [nM],Bmax [8] [pmol/mg],Kd [9] [nM],Bmax [10] [pmol/mg],Kd [11] [nM],Bmax [12] [pmol/mg],Kd [13] [nM],Ki [14] [nM],SMILES
15,8.9,18,19,16,8.4,9.3,9.2,10,23,10,33,9.4,27,–,COc1cccc(OC)c1-c1cc(C(=O)NC2(C(=O)O)C3CC4CC(C3)CC2C4)nn1-c1ccnc2cc(Cl)ccc12 (stereo not given) [REMINERTANT]
–,–,–,–,–,–,–,–,–,–,–,–,–,–,2.4,CC[C@H](C)[C@H](NC(=O)[C@H](Cc1ccc(O)cc1)NC(=O)[C@@H]1CCCN1C(=O)[C@H](CCCNC(=N)N)NC(=O)[C@@H](N)CCCNC(=N)N)C(=O)NC1(C(=O)O)C2CC3CC(C2)CC1C3 (stereo not given in full)
